Published values pooled from the literature.
Lines come from different studies, so protocols differ.
SIRT3: NAD-dependent protein deacetylase sirtuin-3, mitochondrial (SIRT3, Homo sapiens, UniProt Q9NTG7)
PTPN11: Tyrosine-protein phosphatase non-receptor type 11 (PTPN11, Homo sapiens, UniProt Q06124)
PTPN9: Tyrosine-protein phosphatase non-receptor type 9 (PTPN9, Homo sapiens, UniProt P43378)
PTGS1: Prostaglandin G/H synthase 1 (PTGS1, Ovis aries, UniProt P05979)
DRD1: D(1A) dopamine receptor (DRD1, Homo sapiens, UniProt P21728)
NTRK2: BDNF/NT-3 growth factors receptor (NTRK2, Homo sapiens, UniProt Q16620)
CYP2B6: Cytochrome P450 2B6 (CYP2B6, Homo sapiens, UniProt P20813)
BCHE: Cholinesterase (BCHE, Equus caballus, UniProt P81908)

SMILES | target | assay | test system | conditions | IC50
CCCCCCCCCCCCNC(=S)NCCCC[C@H](NC(C)=O)C(=O)N[C@@H](C)C(=O)N[C@@H](CCCNC(=N)N)C(N)=O | SIRT3 | enzyme activity, inhibitor |  |  | 2.2 µM
N[C@@H](Cc1ccccc1)C(=O)N[C@@H](Cc1ccccc1)C(=O)N[C@@H](CC(=O)O)C(=O)O | PTPN11 | enzyme activity, inhibitor, absorbance |  | pH 7.4 | 114 µM
C=C(NC(=O)[C@H](CCCCNC(=S)NCCCCCCCCCCCC)NS(C)(=O)=O)C(=O)N[C@@H](CCCNC(=N)N)C(N)=O | SIRT3 | enzyme activity, inhibitor |  |  | 2.9 µM
CC(C)(C)n1nc(-c2ccc3nc(OC4CC4)ccc3c2)c(C(N)=O)c1N | Calcium/calmodulin-dependent protein kinase type 1D (CAMK1D, Homo sapiens, UniProt Q8IU85) | cell-free assay |  |  | > 10 µM
N[C@@H](Cc1ccc(C(F)(F)P(=O)(O)O)cc1)C(=O)O | PTPN9 | enzyme activity, inhibitor, absorbance |  |  | 11500 µM
Cc1ccn2c(Nc3ccccc3)c(-c3ccc(S(C)(=O)=O)cc3)nc2c1 | PTGS1 | enzyme activity, inhibitor, fluorescence |  |  | 55.1 µM
CCCOc1c(O)cc(Br)c2c1CN1CCc3cc(OCC(F)F)c(O)cc3[C@@H]1C2 | DRD1 | cAMP, antagonist, TR-FRET |  |  | 0.188 µM
O=C1Nc2ccc(I)cc2/C1=C/c1cc(Br)c(O)c(Br)c1 | Ribosomal protein S6 kinase alpha-3, N-terminal kinase domain (RPS6KA3, Homo sapiens, UniProt P51812) | enzyme activity, inhibitor, FP |  |  | 1 µM
O=Cc1ccc2[nH]ncc2c1 | Ribosomal protein S6 kinase alpha-3 (RPS6KA3, Homo sapiens, UniProt P51812, C436V) | enzyme activity, inhibitor |  |  | ~350 µM
C[C@@H]1Cc2ccccc2N1C(=O)NCCCCN(C)[C@@H]1Cc2cccc3[nH]c(=O)n(c23)C1 | DRD1 | ligand displacement, radioligand |  |  | > 10 µM
COC(=O)[C@H](Cc1ccc(OP(=O)(O)O)c(OP(=O)(O)O)c1)NC(=O)OCC1c2ccccc2-c2ccccc21 | Signal transducer and activator of transcription 5A, SH2 (Homo sapiens, UniProt P42229) | ligand displacement, FP |  |  | 15.8 µM
COc1ccc(Nc2c(-c3ccc(S(C)(=O)=O)cc3)nc3cccc(C)n23)cc1 | PTGS1 | enzyme activity, inhibitor, fluorescence |  |  | 21.1 µM
CNC(=O)c1cc(Oc2ccc(NC(=O)Nc3cc(C(C)(C)C)nn3-c3ccc4ncccc4c3)c(F)c2)ccn1 | Mitogen-activated protein kinase kinase kinase 20 (MAP3K20, Homo sapiens, UniProt Q9NYL2) | enzyme activity, inhibitor, mass spectrometry |  |  | 0.012 µM
C[C@@H](N)COc1ccc(-c2cnc3ccc(N[C@H](C)c4cccc(F)c4)nn23)cc1 | NTRK2 | enzyme activity, inhibitor |  |  | 0.0055 µM
O=C(O)/C=C/c1ccc(-c2ccc(F)cc2)c(Cl)c1 | PTPN11 | enzyme activity, inhibitor, fluorescence |  |  | 2.11 µM
CCOC(F)(F)c1nnc2cnc(-c3cnc(OCC(F)(F)F)c(F)c3)cn12 | Sodium channel protein type 8 subunit alpha (Scn8a, Mus musculus, UniProt Q9WTU3) | ion current, inhibitor, patch clamp |  |  | 0.145 µM
N[C@@H](CC(=O)O)C(=O)N[C@@H](Cc1ccccc1)C(=O)O | PTPN11 | enzyme activity, inhibitor, absorbance |  | pH 7.4 | 109 µM
Cc1cc2c(F)c(Oc3ncnn4cc(OC[C@@H](C)O)c(C)c34)ccc2[nH]1 | CYP2B6 | enzyme activity, inhibitor, fluorescence |  | 15 min | 5.95 µM

SMILES | target | assay | test system | conditions | IC50
CC(=O)N1CCN(c2nccc(NCc3ccccc3)n2)CC1 | BCHE | enzyme activity, inhibitor |  |  | > 100 µM
CC1=C[C@@]2(C[C@H](C)[C@H]3CC=C(C)C(=O)[C@@H]3O2)OC1=O | PTPN11 | enzyme activity, inhibitor |  |  | > 500 µM
Cc1ccc(Nc2c(-c3ccc(S(C)(=O)=O)cc3)nc3cc(C)ccn23)cc1 | PTGS1 | enzyme activity, inhibitor, fluorescence |  |  | 33.9 µM
CC(=O)NO | Urease (Canavalia ensiformis, UniProt P07374) | enzyme activity, inhibitor |  |  | 20.4 µM
C=CC(=O)Nc1cc(Nc2nccc(Nc3cc(Cl)c(F)cc3C(C)(C)O)n2)c(OC)cc1N1CC[C@@H](N(C)C)C1 | CYP2B6 | enzyme activity, inhibitor | human, liver microsomes |  | > 30 µM
CCN(CC)CCCC[C@H](NC(=O)[C@H](CC(C)C)NC(=O)[C@H](C)NC(=O)[C@H](Cc1ccccc1)NC(=O)c1ccc(C(C)(C)C)cc1)C(=O)N[C@@H](CO)C(=O)OC | Chromobox protein homolog 8 (Homo sapiens, UniProt Q9HC52) | ligand displacement, TR-FRET |  |  | 0.56 µM
CC(NC(=O)c1ccccc1/N=C/c1c(O)ccc2ccccc12)c1ccccc1 (centres unmarked) | SIRT3 | enzyme activity, inhibitor, HPLC |  |  | 150 µM
CN1CCN(c2ccc(Nc3ncc4cc(C#N)c(=O)n(C5CCCC5)c4n3)cc2)CC1 | Ribosomal protein S6 kinase alpha-3 (RPS6KA3, Homo sapiens, UniProt P51812) | enzyme activity, inhibitor |  |  | 0.38 µM
C[C@@H](O)[C@@H]1NC(=O)[C@H](CCCCN)NC(=O)[C@@H](Cc2c[nH]c3ccccc23)NC(=O)[C@H](Cc2ccc(O)cc2)NC(=O)[C@@H](NC(=O)[C@@H](Cc2ccccc2)NC(=O)CCC(C(=O)O)N2CCN(CC(=O)O)CCN(C(CCC(=O)O)C(=O)O)CC2)CSSC[C@@H](C(=O)N[C@H](CO)[C@@H](C)O)NC1=O (some centres unmarked) | Somatostatin receptor type 2 (Rattus norvegicus, UniProt P30680) | ligand displacement, radioligand |  |  | 0.0337 µM
Cc1c(Br)cc(NC(=O)C(c2ccccc2)S(=O)(=O)O)cc1Br (centres unmarked) | PTPN9 | enzyme activity, inhibitor, absorbance |  |  | > 200 µM
COc1ccc(COc2c(OC)ccc3c2C[C@@H](C(=O)O)N(c2nc4ccc(C#N)cc4o2)C3)cn1 | Type-2 angiotensin II receptor (AGTR2, Homo sapiens, UniProt P50052) | cell-free assay, TR-FRET |  |  | 0.046 µM
Cc1cc(Nc2cc(CN3CCOCC3)c3nc(C)c(Cc4ccc(Cl)cc4F)n3n2)n[nH]1 | Mitogen-activated protein kinase kinase kinase 9 (MAP3K9, Homo sapiens, UniProt P80192) | enzyme activity, inhibitor, TR-FRET |  |  | 0.299 µM
c1ccc(CNc2ccnc(N3CCNCC3)n2)cc1 | BCHE | enzyme activity, inhibitor |  |  | > 100 µM
CC(=O)N1C[C@@H](CCN2CCC(c3c[nH]c4cc(Cl)ccc34)CC2)c2ccccc21 | Sodium-dependent serotonin transporter (SLC6A4, Homo sapiens, UniProt P31645) | ligand displacement, radioligand |  | cell membranes | 0.242 µM
Cc1cnc(-c2ccc(-c3ccc(NC(=O)Nc4c(F)cc(F)cc4F)cc3F)c3c2C(=O)NC3)[nH]1 | NTRK2 | enzyme activity, inhibitor |  |  | 0.0065 µM
COCCN1CCN(c2nccc(NCc3ccccc3)n2)CC1 | BCHE | enzyme activity, inhibitor |  |  | > 100 µM
O=C(NO)c1ccc(CN(c2cnccn2)c2cnccn2)cc1 | SIRT3 | enzyme activity, inhibitor, fluorescence |  |  | > 10 µM
